IC50 and Activity data for 20 molecules are collected here from ChEMBL document CHEMBL1811858, “A class of oral N-[(1S,3S)-1-methyl-1,2,3,4-tetrahydro-β-carboline-3-carbonyl]- N'-(amino-acid-acyl)hydrazine: discovery, synthesis, in vitro anti-platelet aggregation/in vivo anti-thrombotic evaluation and 3D QSAR analysis” (Eur J Med Chem, 2011).

The term IC50 denotes the point on the concentration scale where inhibition reaches its midpoint.

Assay [1] is described as follows: Antiplatelet activity in pig platelet assessed as inhibition of ADP-induced aggregation measured for 5 mins by aggregometry (reference value: 50.16 +/- 3.65%). Format: functional, cell-based. The note with it: Sus scrofa.
A short description of assay [2]: Antiplatelet activity in pig platelet assessed as inhibition of platelet activating factor-induced aggregation measured for 5 mins by aggregometry (reference value: 52.30 +/- 1.78%). In kind it is functional, cell-based. The note with it: Sus scrofa.
Assay [3] is described as follows: Antiplatelet activity in pig platelet assessed as inhibition of arachidonic acid-induced aggregation measured for 5 mins by aggregometry (reference value: 49.62 +/- 2.90%). In kind it is functional, cell-based. Conditions: Sus scrofa.
The subject of assay [4] is Rattus norvegicus. The assay is described as follows: Antithrombotic activity in pentobarbital sodium anesthetized Wistar rat assessed as decrease in thrombus weight at 10 nmol/kg, po (reference value: 28.21=/-1.11 mg). Format: functional. An outline of the steps: (§1)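 Male Wistar rats (250–300 g) received test agents orally, dissolved in NS and kept on ice; NS served as the vehicle control. After 30 min, rats were anaesthetised with pentobarbital sodium (80.0 mg/kg, i.p.). The right carotid artery and left jugular vein were exposed and joined through a polyethylene tube holding a weighed 6 cm thread. Wet thrombus weight is reported as mean ± SD in mg.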

A short description of assay [5]: Antiplatelet activity in pig platelet assessed as inhibition of ADP-induced aggregation at 1.7 mM measured for 5 mins by aggregometry. In kind it is functional, Sus scrofa. Set-up: scale not given: the % may be the effect or the level left.
The nature of assay [6]: Antiplatelet activity in pig platelet assessed as inhibition of platelet activating factor-induced aggregation at 1.7 mM measured for 5 mins by aggregometry. Format: functional, Sus scrofa. The arrangement: scale not given: the % may be the effect or the level left.
Assay [7] in a line: Antiplatelet activity in pig platelet assessed as inhibition of arachidonic acid-induced aggregation at 1.7 mM measured for 5 mins by aggregometry. In kind it is functional, Sus scrofa. The arrangement: scale not given: the % may be the effect or the level left.
The subject of assay [8] is Rattus norvegicus. Description: Antithrombotic activity in pentobarbital sodium anesthetized Wistar rat assessed as thrombus weight at 160 umol/kg, po (reference value: 28.21=/-1.11 mg). In kind it is functional. The procedure, abridged: as §1
The subject of assay [9] is Rattus norvegicus. Description: Antithrombotic activity in pentobarbital sodium anesthetized Wistar rat assessed as decrease in thrombus weight at 1 nmol/kg, po. In kind it is functional. The procedure, abridged: as §1
Assay [10] relates to Rattus norvegicus. The assay is described as follows: Antithrombotic activity in pentobarbital sodium anesthetized Wistar rat assessed as decrease in thrombus weight at 0.1 nmol/kg, po. Format: functional. The procedure, abridged: as §1
For assay [11], the system named is Rattus norvegicus. The assay is described as follows: Antithrombotic activity in po dosed Wistar rat assessed as decrease in thrombus weight. In kind it is functional, organism-based. An outline of the steps:
as §1

The subject of assay [12] is Rattus norvegicus. The assay is described as follows: Antithrombotic activity in pentobarbital sodium anesthetized Wistar rat assessed as decrease in thrombus weight at 100 nmol/kg, po (reference value: 28.21=/-1.11 mg). Format: functional. An outline of the steps: as §1

On to `C[C@H](N)C(=O)NNC(=O)[C@@H]1Cc2c([nH]c3ccccc23)[C@H](C)N1`, for which the half-maximal inhibitory concentration (IC50) in assay [1] amounted to 118 µM; in assay [2] it was 162 µM; in [3], 20 µM. Besides, the Activity with Rattus norvegicus [4] came to 20.06 mg.

For `CSCC[C@H](N)C(=O)NNC(=O)[C@@H]1Cc2c([nH]c3ccccc23)[C@H](C)N1`, the values for the 50% inhibitory concentration (IC50) in assay [1], in assay [2] and in [3] were 417 µM, 52.9 µM and 21.7 µM, respectively. In addition, the Activity with Rattus norvegicus [4] is recorded as 18.55 mg.

Take `C[C@@H]1N[C@H](C(=O)NNC(=O)[C@@H](N)Cc2cnc[nH]2)Cc2c1[nH]c1ccccc21`: the 50% inhibitory concentration (IC50) in assay [1] amounted to 94.6 µM; in [2], 7.7 µM; in assay [3] it was 4.8 µM. Also, the Activity in the assay on Rattus norvegicus [4] was determined as 19.75 mg.

With `C[C@@H]1N[C@H](C(=O)NNC(=O)[C@@H](N)CCC(=O)OCc2ccccc2)Cc2c1[nH]c1ccccc21`, the 50% inhibitory concentration (IC50) in [1] was 524 µM; in assay [2], 362 µM; in assay [3] it was 6.3 µM. Moreover, in the assay on Rattus norvegicus [4], the Activity turned out to be 21.36 mg.

As to `C[C@@H]1N[C@H](C(=O)NNC(=O)[C@@H](N)CC(=O)OCc2ccccc2)Cc2c1[nH]c1ccccc21`, the figures for the IC50 in [1], in assay [2] and in [3] were 117 µM, 196 µM and 5.2 µM, respectively. For the same molecule, in the assay with Rattus norvegicus [4], the Activity worked out at 19.65 mg.

`C[C@@H]1N[C@H](C(=O)NNC(=O)[C@@H](N)Cc2ccc(O)cc2)Cc2c1[nH]c1ccccc21`: the IC50 in assay [1] is 152 µM; in assay [2], 12.7 µM; in [3], 13 µM. Moreover, the Activity with Rattus norvegicus [4] amounted to 20.24 mg.

For the molecule `CC(=O)Oc1ccccc1C(=O)O` [ASPIRIN], the Activity in [5] amounted to 31.14%; in assay [6], 33.22%; in [7], 34.5%; in the assay on Rattus norvegicus [8], 18.24 mg.

Take `C[C@@H]1N[C@H](C(=O)NNC(=O)[C@@H](N)CC(N)=O)Cc2c1[nH]c1ccccc21`: the IC50 was determined as 609 µM in assay [1], 507 µM in assay [2] and 19.7 µM in assay [3]. For the same molecule, the Activity in the assay on Rattus norvegicus [4] is listed as 20.42 mg.

As for `C[C@@H]1N[C@H](C(=O)NNC(=O)[C@@H](N)[C@@H](C)O)Cc2c1[nH]c1ccccc21`, the results for the half-maximal inhibitory concentration (IC50) in [1], in assay [2] and in assay [3] were 531 µM, 31.9 µM and 4.7 µM, respectively. Also, the Activity was 18.67 mg in the assay on Rattus norvegicus [4], 22.77 mg with Rattus norvegicus [9], 27.22 mg with Rattus norvegicus [10] and “Dose-dependent effect” in the assay on Rattus norvegicus [11].

For the molecule `C[C@@H]1N[C@H](C(=O)NNC(=O)[C@@H](N)CO)Cc2c1[nH]c1ccccc21`, the values for the half-maximal inhibitory concentration (IC50) in assay [1], in assay [2] and in assay [3] were 276 µM, 119 µM and 19.9 µM, respectively. Also, in the assay on Rattus norvegicus [4], the Activity came to 19.04 mg.

For `CC(C)C[C@H](N)C(=O)NNC(=O)[C@@H]1Cc2c([nH]c3ccccc23)[C@H](C)N1`, the values for the 50% inhibitory concentration (IC50) in assay [1], in assay [2] and in [3] were 31.6 µM, 1.2 µM and 3.2 µM, respectively. Further, the Activity with Rattus norvegicus [4] is on record as 21.06 mg.

As for `C[C@@H]1N[C@H](C(=O)NN)Cc2c1[nH]c1ccccc21`, the half-maximal inhibitory concentration (IC50) amounted to 611 µM in assay [1], 111 µM in assay [2] and 21.5 µM in assay [3]. The Activity in the assay with Rattus norvegicus [12] was found to be 21.23 mg.

As for `C[C@@H]1N[C@H](C(=O)NNC(=O)[C@@H]2CCCN2)Cc2c1[nH]c1ccccc21`, the concentration for half-maximal inhibition (IC50) in assay [1] stood at 166 µM; in assay [2], 134 µM; in [3], 20.6 µM. Also, the Activity with Rattus norvegicus [4] is recorded as 20.39 mg.

Take `C[C@@H]1N[C@H](C(=O)NNC(=O)CN)Cc2c1[nH]c1ccccc21`: the IC50 in assay [1] came out at 722 µM; in [2], 348 µM; in assay [3], 20.7 µM. In the assay with Rattus norvegicus [4], the Activity came out at 23.74 mg.

As to `CC(C)[C@H](N)C(=O)NNC(=O)[C@@H]1Cc2c([nH]c3ccccc23)[C@H](C)N1`, the concentration for half-maximal inhibition (IC50) in assay [1] worked out at 156 µM; in assay [2], 50 µM; in assay [3], 3.7 µM. Also, the Activity with Rattus norvegicus [4] is 24.01 mg.

`CC[C@H](C)[C@H](N)C(=O)NNC(=O)[C@@H]1Cc2c([nH]c3ccccc23)[C@H](C)N1`: the IC50 amounted to 51.1 µM in assay [1], 1.4 µM in assay [2] and 2.4 µM in [3]. For the same molecule, in the assay on Rattus norvegicus [4], the Activity is recorded as 20.62 mg.

Regarding `C[C@@H]1N[C@H](C(=O)NNC(=O)[C@@H](N)CCC(N)=O)Cc2c1[nH]c1ccccc21`, the 50% inhibitory concentration (IC50) in [1] was 598 µM; in assay [2], 267 µM; in [3], 18.5 µM. Besides, in the assay on Rattus norvegicus [4], the Activity amounted to 21.01 mg.

For the molecule `C[C@@H]1N[C@H](C(=O)NNC(=O)[C@@H](N)Cc2c[nH]c3ccccc23)Cc2c1[nH]c1ccccc21`, the results for the IC50 in assay [1], in [2] and in assay [3] were 21.7 µM, 4.3 µM and 0.6 µM, respectively. Besides, in the assay with Rattus norvegicus [4], the Activity amounted to 18.87 mg.

For `C[C@@H]1N[C@H](C(=O)NNC(=O)[C@@H](N)CCCCN)Cc2c1[nH]c1ccccc21`, the half-inhibitory concentration (IC50) in [1] is 321 µM; in assay [2], 106 µM; in [3], 3.4 µM. Also, in the assay on Rattus norvegicus [4], the Activity was 18.97 mg.

For `C[C@@H]1N[C@H](C(=O)NNC(=O)[C@@H](N)Cc2ccccc2)Cc2c1[nH]c1ccccc21`, the IC50 in assay [1] was determined as 307 µM; in assay [2], 109 µM; in assay [3], 7.1 µM. The Activity with Rattus norvegicus [4] was 21 mg.
